Drawing on the RNAGym collection of RNA variant scans (doi:10.1126/science.aae0568), this text covers yeast fitness for 167 variants.

First the molecules themselves.
B1: tRNA (parent)
chain: GUUCCGUUGGCGUAAUGGUAACGCGUCUCCCUCCUAAGGAGAAGACUGCGGGUUCGAGUCCCGUACGGAACG

Fewer inactive variants are shown than the library holds. Some results are limits rather than exact numbers.

The variants in this data set derive from B1. Description: yeast fitness relative to wild type (ratio to wild type); higher = fitter; tRNA-Arg(CCU), competitive growth, 37 C, YPD. In outline:
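Gene amplicons from the start population and from each of six end populations were read by 100-nucleotide paired-end sequencing. Those end populations came from pooled Saccharomyces cerevisiae strains carrying tRNA-Arg(CCU) gene variants at the native locus, competed in YPD at 37°C for 24 hours. Fitness relative to wild type was worked out from changes in genotype frequencies. Genotypes needed ≥ 100 starting reads, and estimates < 0.5 were set to 0.5.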
Consider U28C C29A, for which the yeast fitness was 0.703.
In the case of G63A A69U it was 0.856.
In the case of C4G C22G G52C G68C it was 0.575.
For C5A U35C G44A G48C C55G, the yeast fitness is at most 0.5.
To G50A G52C belongs 0.663; to U8C C66G, 0.75.
To U8G A70U belongs 0.59.
In the case of C22G C34A U53C it was 0.543; in that of G10A G50A U59A C61A C66G, 0.606.
Turning to G25A G41A G51C C60U, the yeast fitness is at most 0.5.
In the case of G10A A45U C61U it was 0.536; in that of C11G A15U A36U C66U, at most 0.5; in that of G6A A21C C49A A70G, at most 0.5.
To U26C U64A belongs 0.699.
As to U28G C33G C49U G68C A69U, the yeast fitness was at most 0.5.
Take G17C U32C A42U: the yeast fitness came out at 0.559.
To U2G C49U belongs 0.957; to C29A A37U G38C A40C A43C C46U, 0.599; to G25A A37C G51C A57G, at most 0.5.
For U16C G63A, the yeast fitness came to 0.884.
As for C5G C31U C33U A57U, the yeast fitness is at most 0.5.
In the case of U26C C49A G67A, the yeast fitness is at most 0.5.
To C4G U8A G12A C34A G50C belongs at most 0.5.
In the case of C46G A57U it was 0.907.
To A42C G67A belongs 0.833; to G23C U28A A65G, at most 0.5.
In the case of C24G C30U C34A A45G G51A, the yeast fitness was at most 0.5.
To U2A C4U U28A C30U belongs 0.56; to U13G G58C G67C, 0.603.
In the case of U2G A37C G41A C49U it was at most 0.5.
Turning to C24U G52C, the yeast fitness came out at 0.702.
In the case of G17C C33U A37C it was at most 0.5.
As for U53A C62G, the yeast fitness is 0.598.
To G18A A20U A36U C62U belongs at most 0.5; to U8C A57U, 0.788.
To C27U U28A A37G A57C G58C belongs 1; to C46A A57G G68A, 0.605; to G17C C22U C30U A37U, at most 0.5.
To C5A G48C A57U belongs at most 0.5; to A14U G23C C29G G51A G56U, at most 0.5.
Take U28A C60G C66G A69G: the yeast fitness was at most 0.5.
Take C5U C61G G67U: the yeast fitness was at most 0.5.
In the case of C31A U54C U64A it was at most 0.5; in that of G9A C49A, 0.654.
In the case of U16A C46U G51C it was 0.769; in that of C24G C30U U32A A45G C62U, at most 0.5; in that of U3A C22G C29U G63A, at most 0.5.
In the case of A43G G48C it was 0.829; in that of U2A U19A A20C G25A U26A, at most 0.5.
As to C24G C27U C33U G50C, the yeast fitness was at most 0.5.
To G17C U53G A70U belongs 0.564.
To C27A C31U A43U belongs 0.961; to G17A A40C, 0.668; to C5G U13C C24U, at most 0.5.
To U13C C33U A45G G50A C66A G68A A70U belongs at most 0.5.
For U13G A57C, the yeast fitness worked out at 0.599.
In the case of A21C C24G G68C it was at most 0.5; in that of U2C C55G G56C A69U, at most 0.5; in that of C4G U47C U59G, at most 0.5.
Take A43C A65G: the yeast fitness turned out to be 0.95.
To U26A A57C C61G G67A A69U belongs at most 0.5; to C11G G12A C31G A69C, at most 0.5; to C11A C29G C66U, 0.525.
To U3G A14G C62A belongs 0.603; to A21U G23C C49U, at most 0.5.
To U7A C34A G56C belongs 0.541; to G23A A40U A70G, 0.537.
Take U7C A21U A36U A37C: the yeast fitness was at most 0.5.
In the case of U26A A57C G67A A69U it was 0.58.
To A14U C29U C30A A45C belongs at most 0.5; to U16A C27G C46G G67A, 0.505; to C4G U8C G18C A21C C55U, at most 0.5.
To C29G C30A C49U belongs at most 0.5.
For the variant C24A C62U A70C, the yeast fitness is at most 0.5.
For the variant G23C C33A G50C G58C, the yeast fitness was at most 0.5.
In the case of U3A C29U it was 0.85; in that of C27A G41C C66U, 0.689.
In the case of C24U C55U G68C it was 0.552.
To C22U C34G A36U belongs 0.519.
Consider C5U C24U A69C, for which the yeast fitness worked out at 0.777.
To G10A G23C C29U A36C belongs 0.532; to C4G A40G A45G, at most 0.5; to U7G C11U G12C C33U, at most 0.5.
In the case of G12C G56A it was 0.838; in that of G25C G44A, 0.97; in that of G41A G67C, 0.775.
In the case of C22A C30A it was 0.686; in that of C11U G25C A40U C49U, at most 0.5; in that of U2C A14C U19A, 0.595.
For the variant U3C A20U A70C, the yeast fitness turned out to be 0.59.
In the case of U3G it was 0.978; in that of U13C G38C, 0.644; in that of U16C C22A A40G C60A, at most 0.5.
On to G18A U59G, for which the yeast fitness was 0.776.
In the case of A45C G52A U53C G58A C62G it was at most 0.5; in that of C29U C34U G48C G52A, at most 0.5; in that of U2G U7C A69U, at most 0.5.
To U7C G25A C55A belongs at most 0.5.
Take G12C C34A G44A C46U G68A: the yeast fitness is at most 0.5.
To G12A C30U U47A G67C belongs at most 0.5; to A42C G68A, 0.898.
In the case of C11U U28C G44C A69C A70C it was at most 0.5.
U8A G17A C22U C24U U28C U54G A57C C62U: the yeast fitness is at most 0.5.
To C30A U32G G67A A69C belongs at most 0.5; to G23A C30U C62A, 0.561.
In the case of C22G A43G it was 0.702; in that of C5G C27U G41C, at most 0.5; in that of C11G U26A U54C, at most 0.5.
In the case of C4A U8C G10A A42C it was at most 0.5; in that of C30A G44A, 0.88.
Take A20C C49U: the yeast fitness is 1.03.
In the case of U2A U7A it was 0.666; in that of A42C U53A U54A, at most 0.5.
In the case of G10C C29G A42U it was 0.554.
With C30A, the yeast fitness is 0.998.
In the case of U16G U26A C34U G50A it was 0.552; in that of C31A A37G C55U A57G, 0.531; in that of U8A U54C, 0.657.
To C11U U13A U16A U54A belongs 0.711.
In the case of U13G A36G G68C it was at most 0.5.
Regarding U8C C22A U53A, the yeast fitness is at most 0.5.
To C4A C5A A20U C31U C49U belongs at most 0.5; to C29G C46U, 0.611; to U8G C60G, at most 0.5.
In the case of U3C C11U C22A C29G C33U U64C A70C it was at most 0.5; in that of A42U C61U, 0.827.
To U7A C27U C29U belongs at most 0.5.
In the case of C33U U35A, the yeast fitness was at most 0.5.
Take C5A C30A G51A: the yeast fitness is at most 0.5.
To C31U C49U U64A belongs 0.685; to A14G G18A U26A U32C, at most 0.5; to U13A C33G A40G C60A, at most 0.5.
For C11U C30U A42U G51A A57U A65U A70U, the yeast fitness was at most 0.5.
To C5G U7A A20C C46U belongs at most 0.5.
In the case of A20C G44C C61U, the yeast fitness was found to be 0.56.
Turning to C30U C46A C66U, the yeast fitness worked out at 0.83.
Turning to C34A A40C U54C C66U, the yeast fitness is 0.623.
In the case of C60U G67A it was 0.721.
To U13G G39C C49G A65G belongs at most 0.5; to C4G U8G G9A C11U, 0.562.
In the case of U8C C22G U47C U53G it was at most 0.5.
In the case of U8C G12A U19C C34G C66U A69U, the yeast fitness was at most 0.5.
To C11A A57C belongs 0.675; to G44C G56A C66U, 0.634.
In the case of U7A C34G U59G G68U it was at most 0.5; in that of U2A A14C A36G C66U, 0.639; in that of G23C C29G G63C C66G, at most 0.5.
In the case of U19C A20C it was 0.805; in that of U16C C31U C33A C34G U35A G52A G67A, at most 0.5.
C4U U7A A36U A70G: the yeast fitness was at most 0.5.
To C5U C22U A57U belongs 0.574; to C5U C27U A36G, 0.75; to C24U C66A, 0.618.
To A21C C62G belongs 0.723; to C4G C31U A37G, 0.653.
In the case of A15C C60U C66A it was at most 0.5.
Take A15C C22U G38A C55G: the yeast fitness was at most 0.5.
To U7A C49A A69C belongs at most 0.5.
In the case of G10U G17A C24A C66G it was 0.595; in that of A20G G50A U59C, 0.571.
In the case of G10C A21C C30U G41C it was at most 0.5.
Regarding A20U A45C G52C, the yeast fitness was found to be 0.568.
To C4G G67A belongs 0.913.
In the case of C34U A57U it was at most 0.5; in that of A21G G23C C31U C34G A43G A45C A57U, 0.574.
In the case of G9C A15G A21G C49G C60A it was at most 0.5.
On to G6A U13G C22A U26A C29G C34G G50C, for which the yeast fitness was at most 0.5.
